Measured values from ChEMBL document CHEMBL2424543, “Enantioselective effects of (+)- and (-)-citronellal on animal and plant microtubules” (J Nat Prod, 2013).
Calls of active or inactive are those of the source. No cut-off for these calls is given here.

How the values were obtained:
REF52 [1] = test: Induction of microtubule depolymerization in rat REF52 cells at 2 uM after 30 mins by fluorescence assay; assay type: cell-based
[2] = target: Tubulin beta-6 chain (Arabidopsis thaliana) (UniProt P29514); test: Effect on GFP-tagged tubulin beta6 polymerization in Arabidopsis thaliana (L.) Heynh at 25 uM after 10 mins by confocal microscopic analysis
HeLa [3] = test: Induction of microtubule depolymerization in human HeLa cells at 27.5 uM after 30 mins by fluorescence assay; assay type: cell-based
Summary of the method: (§1)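 HeLa or Ref52 cells were grown in DMEM with 10% fetal calf serum at 37 °C/5% CO2. Compound was dissolved in DMSO and diluted in serum-free DMEM. Cells were permeabilized and fixed in paraformaldehyde/Triton X-100. MTs were immunostained with DM1A plus an Alexa 488 secondary, and actin was stained with Alexa 555-phalloidin. Cells were examined by confocal microscopy.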

Arabidopsis thaliana [4] = test: Effect on GFP-talin-tagged actin organization in Arabidopsis thaliana (L.) Heynh at 25 uM after 10 mins by confocal microscopic analysis
Summary of the method: (§2)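 GFP-talin (actin marker) Arabidopsis Columbia seedlings were raised on MS medium with 4 days of dark stratification at 4 °C, then grown at 24 °C under a 16/8 h photoperiod. Cotyledons of 7-day-old seedlings were treated with 25 μM for 10 min. Actin fiber organization and dynamics were followed by confocal time-lapse imaging.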

Arabidopsis thaliana [5] = test: Effect on GFP-talin-tagged actin dynamics in Arabidopsis thaliana (L.) Heynh at 25 uM after 10 mins by confocal microscopic analysis; summary of the method: as §2
[6] = target: Tubulin beta-6 chain (Arabidopsis thaliana) (UniProt P29514); test: Effect on GFP-tagged tubulin beta6 polymerization in Arabidopsis thaliana (L.) Heynh assessed as growth of leading end at 25 uM after 10 mins by confocal microscopic analysis (reference value: 5.79 +/- 1.15 um/min)
REF52 [7] = test: Induction of microtubule depolymerization in rat REF52 cells at 27.5 uM after 30 mins by fluorescence assay; assay type: cell-based
[8] = target: Tubulin beta-6 chain (Arabidopsis thaliana) (UniProt P29514); test: Effect on GFP-tagged tubulin beta6 polymerization in Arabidopsis thaliana (L.) Heynh assessed as shorten leading end at 25 uM after 10 mins by confocal microscopic analysis (reference value: 15.43 +/- 5.37 um/min)
REF52 [9] = test: Induction of microtubule depolymerization in rat REF52 cells at 27.5 uM by fluorescence assay; assay type: cell-based; settings: TDE = time-dependent effect
REF52 [10] = test: Induction of microtubule depolymerization in rat REF52 cells at 27.5 to 55 uM after 30 mins by fluorescence assay relative to control; assay type: cell-based
REF52 [11] = test: Induction of microtubule depolymerization in rat REF52 cells after 30 mins by fluorescence assay; assay type: cell-based
REF52 [12] = test: Induction of microtubule depolymerization in rat REF52 cells at 27.5 uM after 5 to 30 mins by fluorescence assay relative to control; assay type: cell-based
Bos taurus [13] = organism: Bos taurus; test: Inhibition of rhodamine-labeled bovine brain tubulin polymerization assessed as shorter microtubules at 20 uM after 20 mins by fluorescence microscopic analysis relative to control
Summary of the method: (§3)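 Purified bovine brain tubulin mixed with rhodamine-tubulin and GTP was polymerized in MRB80 (80 mM PIPES/KOH pH 6.8, 1 mM MgCl2, 1 mM EGTA) plus 6% glycerol, with 20 μM compound or 0.01% DMSO. Incubation was 20 min at 37 °C, stopped with 0.5% glutaraldehyde. MT number and total length were measured by wide-field fluorescence microscopy. Data are average ± SE, compared by Scheffe's test.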

[14] = target: Tubulin beta-6 chain (Arabidopsis thaliana) (UniProt P29514); test: Effect on GFP-tagged tubulin beta6 polymerization in Arabidopsis thaliana (L.) Heynh assessed as growth of lagging end at 25 uM after 10 mins by confocal microscopic analysis (reference value: 3.54 +/- 2.48 um/min)
REF52 [15] = test: Effect on actin depolymerization in rat REF52 cells at 27.5 uM after 30 mins by fluorescence assay; assay type: cell-based; summary of the method: as §1
REF52 [16] = test: Induction of microtubule depolymerization in rat REF52 cells at 6.9 to 13.8 uM after 30 mins by fluorescence assay relative to control; assay type: cell-based
[17] = target: Tubulin beta-6 chain (Arabidopsis thaliana) (UniProt P29514); test: Effect on GFP-tagged tubulin beta6 polymerization in Arabidopsis thaliana (L.) Heynh assessed as shorten lagging end at 25 uM after 10 mins by confocal microscopic analysis (reference value: 3.57 +/- 2.33 um/min)
Bos taurus [18] = organism: Bos taurus; test: Inhibition of rhodamine-labeled bovine brain tubulin polymerization assessed as number of microtubules at 20 uM after 20 mins by fluorescence microscopic analysis relative to control; summary of the method: as §3
HeLa [19] = test: Effect on actin depolymerization in human HeLa cells at 27.5 uM after 30 mins by fluorescence assay; assay type: cell-based; summary of the method: as §1
REF52 [20] = test: Induction of microtubule depolymerization in rat REF52 cells at 0.1 uM after 30 mins by fluorescence assay; assay type: cell-based
Summary of the method: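 Ref52 cells in serum-free DMEM, treated 30 min. Permeabilized with 3% paraformaldehyde and 0.5% Triton X-100, then fixed in 3% paraformaldehyde plus 1% glutaraldehyde, quenched with borohydride. Stained with anti-tubulin DM1A and Alexa 488 secondary, imaged by confocal microscopy. FiberScore gives total fluorescence associated with fibers. Mean ± standard error, Scheffe's test at p < 0.05.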

REF52 [21] = test: Induction of microtubule depolymerization in rat REF52 cells assessed as decrease in fluorescence associated with fibers at 27.5 uM incubated for 5 to 30 mins measured after 30 mins relative to control; assay type: cell-based; design: scale not given: the % may be the effect or the level left
Bos taurus [22] = organism: Bos taurus; test: Inhibition of rhodamine-labeled bovine brain tubulin polymerization assessed as shorter microtubules at 20 uM after 20 mins by fluorescence microscopic analysis relative to control; values are per cent of control
Bos taurus [23] = organism: Bos taurus; test: Inhibition of rhodamine-labeled bovine brain tubulin polymerization assessed as number of microtubules at 20 uM after 20 mins by fluorescence microscopic analysis relative to control; values are per cent of control
REF52 [24] = test: Induction of microtubule depolymerization in rat REF52 cells assessed as […] in ratio of soluble to insoluble tubulin fraction at 0.1 uM after 30 mins by Western blot analysis; assay type: cell-based
Summary of the method: (§4)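 Ref52 rat embryonic fibroblasts grown in DMEM with 10% FCS at 37 °C/5% CO2 and dosed for 30 min in serum-free DMEM. Triton X-100 fractionation: 3 min extraction at room temperature in 50 mM MES pH 6.8 with 2.5 mM EGTA, 5 mM MgCl2 and 0.5% Triton. Equal volumes of soluble and insoluble fractions run on SDS-PAGE. Western blot with anti-tubulin DM1A and anti-actin C4, HRP chemiluminescence, band densitometry. Four independent experiments.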

REF52 [25] = test: Effect on actin depolymerization in rat REF52 cells assessed as effect on ratio of soluble to insoluble protein fraction at 0.1 uM after 30 mins by Western blot analysis; assay type: cell-based; summary of the method: as §4

Chain of Tubulin beta-6 chain (Arabidopsis thaliana) (P29514 whole entry): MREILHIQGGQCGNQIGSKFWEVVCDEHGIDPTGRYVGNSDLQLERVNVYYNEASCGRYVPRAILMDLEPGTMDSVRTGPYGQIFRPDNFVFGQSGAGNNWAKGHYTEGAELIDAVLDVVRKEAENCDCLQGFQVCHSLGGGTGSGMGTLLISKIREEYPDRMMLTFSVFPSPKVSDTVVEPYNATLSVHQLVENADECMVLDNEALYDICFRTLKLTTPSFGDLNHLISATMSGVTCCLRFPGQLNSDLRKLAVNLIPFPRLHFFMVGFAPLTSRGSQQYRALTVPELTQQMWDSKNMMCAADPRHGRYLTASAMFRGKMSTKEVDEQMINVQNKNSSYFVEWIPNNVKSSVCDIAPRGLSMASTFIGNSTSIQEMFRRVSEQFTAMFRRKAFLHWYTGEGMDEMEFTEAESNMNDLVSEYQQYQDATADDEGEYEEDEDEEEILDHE

SMILES | Activity [2] | Activity (HeLa [3]) | Activity (Arabidopsis thaliana [4]) | Activity (Arabidopsis thaliana [5]) | Activity [6] | Activity (REF52 [7]) | Activity [8] | Activity (REF52 [9]) | Activity (REF52 [10]) | Activity (REF52 [11]) | Activity [14] | Activity (REF52 [15]) | Activity [17] | Activity (HeLa [19]) | Activity (REF52 [20]) | other results
CC(=O)O[C@H]1C(=O)[C@@]2(C)[C@H]([C@H](OC(=O)c3ccccc3)[C@]3(O)C[C@H](OC(=O)[C@H](O)[C@@H](NC(=O)c4ccccc4)c4ccccc4)C(C)=C1C3(C)C)[C@]1(OC(C)=O)CO[C@@H]1C[C@@H]2O |  |  |  |  |  |  |  |  |  |  |  |  |  |  |  | Activity (REF52 [1]): Active
CC(C)=CCC[C@H](C)CC=O | inactive | inactive | inactive | inactive | 5.94 um/min | inactive | 14.6 um/min | tde | 50% | Dose-dependent effect | 1.66 um/min | inactive | 7.48 um/min | inactive |  | Activity (REF52 [12]): 60%; inhibition (Bos taurus [13]): inactive; Activity (REF52 [16]): inactive; inhibition (Bos taurus [18]): inactive
CC[C@]1(O)C[C@@H]2CN(CCc3c([nH]c4ccccc34)[C@@](C(=O)OC)(c3cc4c(cc3OC)N(C)[C@H]3[C@@](O)(C(=O)OC)[C@H](OC(C)=O)[C@]5(CC)C=CCN6CC[C@]43[C@@H]65)C2)C1 |  |  |  |  |  |  |  |  |  |  |  |  |  |  | Active | 
CC(C)=CCC[C@@H](C)CC=O | Active | Active | inactive | inactive | 0 um/min | Active | 0 um/min | tde | 20% | Dose-dependent effect | 0 um/min | inactive | 0 um/min | inactive |  | Activity (REF52 [21]): 20%; residual activity (Bos taurus [22]): 30%; residual activity (Bos taurus [23]): 40%
COc1cc2c(c(OC)c1OC)-c1ccc(OC)c(=O)cc1[C@@H](NC(C)=O)CC2 |  |  |  |  |  |  |  |  |  |  |  |  |  |  | Active | Activity (REF52 [24]): Active; Activity (REF52 [25]): inactive
